Sampled rows, rich in hits. Any-hit rate of the full collection: about 3.7%.
procasp7 counter: activates human procaspase-7, counter-screen for procaspase-3 activators. P55210. recombinant procaspase-7, Ac-DEVD-pNA absorbance 405 nm; D23A/D198A/D206A triple mutant, cannot self-cleave; scale: DMSO 0, 5 µM enzyme 100. activation, % at 8.5 µM. 330,000 compounds, 0.093% hits;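 active = percent activation above the screen-wide mean plus 3 SD, cut at about 25% in these data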
Target sequence (P55210 whole entry D23A/D198A/D206A): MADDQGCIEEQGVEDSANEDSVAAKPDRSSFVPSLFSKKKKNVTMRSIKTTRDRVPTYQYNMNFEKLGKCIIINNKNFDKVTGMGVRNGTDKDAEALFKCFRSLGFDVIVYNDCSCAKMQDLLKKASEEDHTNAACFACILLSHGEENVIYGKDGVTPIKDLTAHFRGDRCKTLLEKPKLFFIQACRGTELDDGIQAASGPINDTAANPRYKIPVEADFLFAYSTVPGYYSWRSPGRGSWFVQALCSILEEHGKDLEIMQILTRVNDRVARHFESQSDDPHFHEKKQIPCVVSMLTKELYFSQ
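Assay system: Uncleavable procaspase-7 mutant enzyme; Input: 2 µM procaspase-7 mutant as dispensed; Also added: DEVD-pNA substrate; Medium: Zinc-free HEPES pH 7.4 with 300 mM NaCl, 0.01% Triton X-100; Timing: 1 h compound preincubation, 2 h substrate cleavage, 25 °C; Measured by: Epi-absorbance of released pNA at 405 nm, two timepoints.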
aDG glyco up: alpha-DG glycosylation activation; Pro5-aDG cells, alpha-DG glycosylation AlphaScreen (IIH6); 0% Pro5, 100% B10-LARGE cell signal; activation, % at 10 µM; 360,000 compounds, 0.22% hits;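 active = activation of at least 8% versus controls, or a plate z-score of at least 8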;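 also: Pro5 are CHO cells carrying HIG-tagged alpha-DG that lacks glycosylation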
MPTP inh: permeability transition pore inhibition; isolated mouse mitochondria, Ca2+ swelling absorbance, 30 min; inhibition, % at 10 µM; 360,000 compounds, 1.4% hits;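 active = inhibition of 50% or more, scaled per plate between neutral and stimulator controls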;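 also: 0% = DMSO wells given calcium and 100% = 1 mM EGTA wells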
proCasp3 act: activators of human procaspase-3; P42574; recombinant procaspase-3 D3A, Ac-DEVD-pNA absorbance 405 nm; 330,000 compounds, 0.11% hits; activation, % at 8.5 µM;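 active = activation above the mean of all tested compounds plus 3 SD, cut at about 21% in these data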;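 also: 0% = DMSO alone and 100% = DMSO wells spiked with extra 5 µM PC-3 D3A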
Target sequence (P42574 whole entry D9A/D28A/D175A): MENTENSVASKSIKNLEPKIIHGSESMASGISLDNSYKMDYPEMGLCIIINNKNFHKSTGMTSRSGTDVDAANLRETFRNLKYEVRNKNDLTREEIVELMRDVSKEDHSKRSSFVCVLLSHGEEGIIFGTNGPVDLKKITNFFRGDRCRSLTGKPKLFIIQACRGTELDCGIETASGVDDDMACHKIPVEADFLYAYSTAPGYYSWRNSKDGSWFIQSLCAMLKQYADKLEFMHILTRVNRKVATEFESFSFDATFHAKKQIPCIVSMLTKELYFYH
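Assay system: Procaspase-3 D3A mutant, all three cleavage aspartates alanine. Buffer or medium: Zinc-free HEPES saline buffer with Triton X-100. Times: 1 h compound preincubation, 2 h substrate hydrolysis at 25 °C. Measured by: 405 nm absorbance of p-nitroaniline, reads at 0 and 120 min. Read-out basis: percent activation relative to control range. Replicates: singlicate.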
GRIN3A LBD mod: modulates the human NR3A ligand-binding domain; Tm shift relative to glycine control, % at 25 µM; 340,000 compounds, 2.5% hits; NR3A LBD differential scanning fluorimetry, Tm shift; 0% = protein alone, 100% = glycine-bound protein; AID 1259313;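 active = melting temperature shift of at least 10% of the positive control shift, at one fixed dose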
Active calls of the source: *.

Screening Cn1c(NCC(O)c2ccccc2)nc2c1c(=O)n(Cc1ccc(Cl)c(Cl)c1)c(=O)n2C (configuration not stated) returned procasp7 counter 3, aDG glyco up 0, MPTP inh 4, proCasp3 act -2 and GRIN3A LBD mod 12*.
For Cc1ccc(S(=O)(=O)N2CC(O)CC2C(=O)OCC(=O)c2ccccc2Cl)cc1C (configuration not stated) the results were procasp7 counter 3, aDG glyco up 0, MPTP inh 11, proCasp3 act 8 and GRIN3A LBD mod 25*.
For COC(=O)Cn1c(=NC(=O)c2nc3ccccc3s2)sc2cc(S(N)(=O)=O)ccc21 the results were procasp7 counter 4, aDG glyco up 0, MPTP inh -1, proCasp3 act 6 and GRIN3A LBD mod -2.
For Cc1cc(C)cc(NC(=S)N2CCN(c3ncc(C(F)(F)F)cc3Cl)CC2)c1 the results were procasp7 counter 5, aDG glyco up 0, MPTP inh 29, proCasp3 act -12 and GRIN3A LBD mod -10.
CC(=O)Nc1ccc(S(=O)(=O)N2CCCN(S(=O)(=O)c3ccc(NC(C)=O)cc3)CC2)cc1 was read as procasp7 counter 1, aDG glyco up 0, MPTP inh 2, proCasp3 act 2 and GRIN3A LBD mod 11*.
CN(CCc1ccccc1)C(=O)c1ccc(NC(=O)Cc2ccc(NC(=O)C3CCCN(C(=O)CCc4ccccc4)C3)cc2)cc1 (configuration not stated) was read as aDG glyco up 1, MPTP inh 4 and GRIN3A LBD mod 11*.
`COc1ccc(CCNCC(=O)Nc2ccc(C(=O)N3CCCCC3)cc2)cc1` gave procasp7 counter -1, aDG glyco up 0, MPTP inh 1, proCasp3 act 0 and GRIN3A LBD mod 20*.
For Oc1cccc(C=NN=C2c3ccccc3-c3ccccc32)c1 the results were aDG glyco up 0, MPTP inh 4 and GRIN3A LBD mod -8.
For CCC(Oc1ccccc1)C(=O)Nc1ccccc1C(=O)N1CCOCC1 (configuration not stated) the results were procasp7 counter -2, aDG glyco up 0, MPTP inh -1, proCasp3 act 8 and GRIN3A LBD mod 13*.
Screening COc1ccc(-c2csc(NC(=O)CSc3ccc(Br)cc3)n2)c(OC)c1 returned procasp7 counter -5, aDG glyco up 0, MPTP inh 7, proCasp3 act -4 and GRIN3A LBD mod 12*.
`Cc1ccc(N2C(=O)c3ccccc3C2C(=O)c2ccc(O)cc2O)cc1` (configuration not stated) gave procasp7 counter -14, aDG glyco up -1, MPTP inh 29, proCasp3 act -4 and GRIN3A LBD mod 3.
O=C(Nc1cccc(NC(=O)c2ccc(-c3cccc(Br)c3)o2)c1)c1ccco1 was read as procasp7 counter 10, aDG glyco up 0, MPTP inh 3, proCasp3 act -4 and GRIN3A LBD mod 13*.
Screening Nc1nonc1-n1nnc(C(=O)N/N=C/c2ccoc2)c1CSc1ccccc1 returned procasp7 counter 5, aDG glyco up 0, MPTP inh -1, proCasp3 act 3 and GRIN3A LBD mod 16*.
For CC1CC(C)(C)CC2(C1)NC(=O)N(CC(=O)Nc1cc(C(F)(F)F)ccc1N1CCCCC1)C2=O (configuration not stated) the results were aDG glyco up 0, MPTP inh -2 and GRIN3A LBD mod -1.
Screening O=C(CSc1ccccn1)C12CC3CC(CC(C3)C1)C2 returned procasp7 counter 12, aDG glyco up 0, MPTP inh 1, proCasp3 act 5 and GRIN3A LBD mod 12*.
For Cc1cc(C)nc(SCC(=O)n2c3c(c4ccccc42)CCCC3)n1 the results were procasp7 counter -5, aDG glyco up 0, MPTP inh 1, proCasp3 act 10 and GRIN3A LBD mod 13*.
For CCC(=O)Nc1nc2ccc(NC(C)=O)cc2s1 the results were procasp7 counter -7, aDG glyco up 0, MPTP inh -1, proCasp3 act -2 and GRIN3A LBD mod 4.
O=C(Nc1cccc(-n2cnnn2)c1)c1cc(Cl)ccc1Cl was read as procasp7 counter 9, aDG glyco up 0, MPTP inh 1, proCasp3 act -1 and GRIN3A LBD mod -4.
O=C(N/N=C/C=C\c1ccco1)c1ccccn1 was read as procasp7 counter -4, aDG glyco up 0, MPTP inh 3, proCasp3 act -10 and GRIN3A LBD mod -4.
Screening CCCCNc1c(-c2ccc(OC)c(SC3CCCCC3)c2)nc2cc(C)ccn12 returned procasp7 counter 8, aDG glyco up 1, MPTP inh 44, proCasp3 act 1 and GRIN3A LBD mod -31.
Screening CCCCCN(C(=O)CCC(=O)OC(C)C(=O)Nc1cccc(C#N)c1)c1c(N)n(CCCC)c(=O)[nH]c1=O (configuration not stated) returned procasp7 counter 13, aDG glyco up 0, MPTP inh -2, proCasp3 act -7 and GRIN3A LBD mod 18*.
`CCOC(=O)C1=CCN(S(=O)(=O)c2ccc(Cl)cc2)C1c1ccc(C)cc1` (configuration not stated) gave aDG glyco up 0 and MPTP inh 2.
Cc1cccc2c1-c1sc(C(=O)Nc3cccnc3)cc1CO2 was read as procasp7 counter 0, aDG glyco up 0, MPTP inh 0, proCasp3 act -3 and GRIN3A LBD mod 18*.
Cc1cc2c(cc1C)CSC(c1c(O)ccc3ccccc13)SC2 was read as procasp7 counter 5, aDG glyco up 0, MPTP inh 4, proCasp3 act -4 and GRIN3A LBD mod 27*.
`CCCC(C)(C)C(=O)N1CCC1(C)C(=O)NS(=O)(=O)c1cccc(Cl)c1` (configuration not stated) gave aDG glyco up 0 and MPTP inh 1.
Cc1nn(C)c(C(=O)Nc2cccc(CN3CCOCC3)c2)c1Br was read as procasp7 counter 2, aDG glyco up 0, MPTP inh 0, proCasp3 act 4 and GRIN3A LBD mod 0.
`COc1cc(C2c3c([nH]c(=O)[nH]c3=O)Nc3ccc4ccccc4c32)cc(OC)c1OC` (configuration not stated) gave procasp7 counter -3, aDG glyco up 0, MPTP inh 0, proCasp3 act 5 and GRIN3A LBD mod 30*.
Screening COc1cc(/C=N/NC(=O)c2cccs2)ccc1OCc1ccccc1 returned procasp7 counter 10, aDG glyco up 1, MPTP inh -1, proCasp3 act 1 and GRIN3A LBD mod 19*.
CCN1C(=O)C(CC(=O)Nc2ccc(OC)cc2)N(Cc2ccc3c(c2)OCO3)C1=S (configuration not stated) was read as procasp7 counter -3, aDG glyco up 0, MPTP inh 0, proCasp3 act 2 and GRIN3A LBD mod 22*.

From PubChem
